Tests used:
[1] = biological target: T1, Solute carrier family 22 member 12 (Homo sapiens, UniProt Q96S37); assay: Inhibition of human URAT1 expressed in HEK293 cells assessed as inhibition of [14C]-urate uptake at 10 uM after 2 mins by beta-scintillation counting analysis; format: cell-based; details: hek293, 2 min
T1 sequence (Q96S37 whole entry): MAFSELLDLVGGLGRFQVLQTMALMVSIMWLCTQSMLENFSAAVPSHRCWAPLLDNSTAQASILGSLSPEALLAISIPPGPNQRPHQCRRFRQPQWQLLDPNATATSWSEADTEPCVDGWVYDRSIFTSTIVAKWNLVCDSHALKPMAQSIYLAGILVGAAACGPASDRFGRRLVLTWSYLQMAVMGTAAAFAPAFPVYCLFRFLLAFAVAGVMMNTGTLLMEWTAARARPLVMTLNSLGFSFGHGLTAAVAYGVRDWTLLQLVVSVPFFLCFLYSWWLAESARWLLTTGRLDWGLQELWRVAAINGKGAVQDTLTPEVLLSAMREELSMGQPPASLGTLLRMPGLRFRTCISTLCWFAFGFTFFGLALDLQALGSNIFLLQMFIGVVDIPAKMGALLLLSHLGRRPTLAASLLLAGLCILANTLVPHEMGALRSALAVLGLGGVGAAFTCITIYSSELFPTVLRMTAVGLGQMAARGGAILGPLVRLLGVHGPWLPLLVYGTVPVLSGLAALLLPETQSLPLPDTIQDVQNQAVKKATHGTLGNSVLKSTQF
Outline: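 HEK cells overexpressing hURAT1; uric acid uptake measured in presence of compound at 10 µM. Uptake expressed as percent of vehicle control (0.5% DMSO, no inhibitor). Mean ± SD, n = 4.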

[2] = Toxicity in liver microsomes isolated from CYP activator dexamethasone-treated Sprague-Dawley rat assessed as induction of mitochondrial permeability transition by measuring mitochondrial swelling at 50 uM measured after 30 mins in presence of NADPH; design: species or system Microsome; details: 0.5 h
Outline: (§1)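 Compound (50 µM) incubated with dexamethasone-treated rat liver microsomes at 37 °C, with or without NADPH, for 30 min. Isolated mitochondrial fraction then added. Swelling followed as absorbance change at 540 nm over time, and area over the curve integrated as the MPT index. Mean ± SD, n = 3.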

[3] = system: Hepatocyte; assay: Cytotoxicity in hepatocytes isolated from CYP activator dexamethasone-treated C57BL/6J mouse at 5 uM after 18 hrs by LDH assay relative to control; format: ADME, cell-based
Outline: (§2)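 Hepatocytes from mice pretreated with dexamethasone to induce CYP enzymes; compounds at 1 or 5 µM. Cytotoxicity read as LDH release after drug exposure (text gives 16 hr, legend 18 hr). Values are averages of duplicate experiments.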

[4] = Toxicity in liver microsomes isolated from CYP activator dexamethasone-treated Sprague-Dawley rat assessed as induction of mitochondrial permeability transition by measuring mitochondrial swelling at 50 uM measured after 30 mins in absence of NADPH; design: species or system Microsome; details: 0.5 h; outline: as §1
[5] = system: Hepatocyte; assay: Cytotoxicity in hepatocytes isolated from CYP activator dexamethasone-treated C57BL/6J mouse after 18 hrs by LDH assay relative to control; format: ADME, cell-based; outline: as §2
[6] = system: Hepatocyte; assay: Cytotoxicity in hepatocytes isolated from CYP activator dexamethasone-treated C57BL/6J mouse at 1 uM after 18 hrs by LDH assay relative to control; format: ADME, cell-based; outline: as §2
[7] = biological target: T2, URAT1 (SLC22A12) (Homo sapiens, UniProt Q96S37); assay: Inhibition of human URAT1 expressed in HEK293 cells assessed as [14C]-urate uptake at 10 uM after 2 mins by beta-scintillation counting analysis relative to control; format: cell-based; design: scale not given: the % may be the effect or the level left; details: HEK293 cells expressing human URAT1, probe [14C]-urate, read-out: Activity
T2 sequence (Q96S37 whole entry): T1 sequence (Q96S37 whole entry)

| SMILES | inhibition (INH) [1] | activity at 2 min, 10 µM [7] | Activity [2] | Activity [3] | Activity [4] | Activity [5] | Activity [6] |
| --- | --- | --- | --- | --- | --- | --- | --- |
| CCc1oc2ccccc2c1C(=O)c1cc(O)cc(Br)c1 | Active |  | Non-Toxic | < 16% | Non-Toxic |  |  |
| CCc1oc2ccccc2c1C(=O)c1cc(O)c(Br)cc1Br | Active |  | Non-Toxic | < 16% | Non-Toxic |  |  |
| CCc1oc2ccccc2c1C(=O)c1cc(O)ccc1Br | Active |  | Non-Toxic | < 16% | Non-Toxic |  |  |
| CCc1oc2ccccc2c1C(=O)c1cc(Br)c(O)c(Br)c1 [BENZBROMARONE] |  | < 10% | Toxic | 52% | Non-Toxic | Dose-dependent effect | 27% |

Further lines, with some results ahead:

| inhibition (INH) [1] | activity at 2 min, 10 µM [7] | SMILES | Activity [2] | Activity [3] | Activity [4] | Activity [5] | Activity [6] |
| --- | --- | --- | --- | --- | --- | --- | --- |
| Active |  | CCc1oc2ccccc2c1C(=O)c1cccc(O)c1Br | Non-Toxic | < 16% | Non-Toxic |  |  |
| Active |  | CCc1oc2ccccc2c1C(=O)c1ccc(Br)c(O)c1Br | Non-Toxic | < 16% | Non-Toxic |  |  |
| Active |  | CCc1oc2ccccc2c1C(=O)c1ccc(Br)c(O)c1 | Non-Toxic | < 16% | Non-Toxic |  |  |
